Assay results collected from several papers.
Lines come from different studies, so protocols differ. Values after ≈ are worked out from the molar mass of the structure shown.

C=C/C=C(\C)CC[C@H]1C[C@@H](O)CC(=O)O1 — MIC (Staphylococcus aureus; microbial growth, broth dilution; ATCC6538P): 256 µg/mL (≈ 1220 µM)
O=C(O)c1cn(C2CC2)c2cc(N3CCNCC3)c(F)cc2c1=O — inhibition zone (Escherichia coli; microbial growth, disc diffusion; 100 µg/mL, 24 h): 25 mm
CO/N=C(\C(=O)N[C@@H]1C(=O)N2C(C(=O)O)=C(CSC(=O)c3ccco3)CS[C@H]12)c1csc(N)n1 — MBC (Staphylococcus aureus; microbial killing; CVCC546; 18 h): 2 µg/mL
CC(C)(O/N=C(\C(=O)N[C@@H]1C(=O)N2C(C(=O)[O-])=C(C[n+]3ccccc3)CS[C@H]12)c1csc(N)n1)C(=O)O — inhibition zone (Escherichia coli; microbial growth, disc diffusion; 2000 µg/mL, 24 h): 5 mm
CC(O)CSc1nnc(Cn2cnc3c2c(=O)n(C)c(=O)n3C)n1-c1ccccc1 (stereo not shown) — inhibition zone (Escherichia coli; microbial growth, disc diffusion; 25 µg/disc): 11 mm
CO/N=C(\C(=O)N[C@@H]1C(=O)N2C(C(=O)O)=C(COC(C)=O)CS[C@H]12)c1csc(N)n1 — MIC90 (Escherichia coli; microbial growth, broth dilution; clinical isolate): 64 µg/mL (≈ 141 µM)
CC(O)CSc1nnc(-c2cc3ccccc3o2)n1-c1ccccc1 (stereo not shown) — inhibition zone (Staphylococcus aureus; microbial growth, disc diffusion; 25 µg/disc): 11.3 mm
CC1(C)S[C@@H]2[C@H](NC(=O)[C@H](N)c3ccc(O)cc3)C(=O)N2[C@H]1C(=O)O — inhibition zone (Escherichia coli; microbial growth, disc diffusion; 100 µg/mL, 24 h): 20 mm
CC(O)CSc1nnc(-c2cc3c(ccc4ccccc43)o2)n1-c1ccccc1 (stereo not shown) — inhibition zone (Escherichia coli; microbial growth, disc diffusion; 25 µg/disc): 15.7 mm
C[C@@H](O)[C@H]1C(=O)N2C(C(=O)O)=C(SCCN=CN)C[C@H]12 — inhibition zone (Escherichia coli; microbial growth, disc diffusion; 2000 µg/mL, 24 h): 18.5 mm
